Data reported in ChEMBL document CHEMBL5143741, “Design, Synthesis, and Biological Activity of New CB2 Receptor Ligands: from Orthosteric and Allosteric Modulators to Dualsteric/Bitopic Ligands” (J Med Chem, 2022).
Calls of active or inactive are those of the source.

Assays:
Cannabinoid receptor 2 [1] = target: T1, Cannabinoid receptor 2 (Homo sapiens, UniProt P34972); assay: Agonist activity at human CB2 receptor expressed in CHO-K1 cells assessed as enhancement of beta arrestin-2 recruitment incubated for 90 mins by […] chemiluminescence based assay; assay type: functional, cell-based
T1 sequence (P34972 whole entry): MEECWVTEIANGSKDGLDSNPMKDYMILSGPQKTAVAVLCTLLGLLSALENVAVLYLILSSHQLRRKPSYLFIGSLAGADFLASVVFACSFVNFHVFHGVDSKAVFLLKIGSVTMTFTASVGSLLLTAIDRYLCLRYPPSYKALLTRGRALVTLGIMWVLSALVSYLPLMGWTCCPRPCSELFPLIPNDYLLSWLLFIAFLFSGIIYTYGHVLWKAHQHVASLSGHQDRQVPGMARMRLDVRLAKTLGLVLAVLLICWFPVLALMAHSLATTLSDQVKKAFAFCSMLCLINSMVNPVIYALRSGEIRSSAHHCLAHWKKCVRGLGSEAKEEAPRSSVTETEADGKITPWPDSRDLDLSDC
Outline: (§1)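 PathHunter beta-arrestin2 recruitment in DiscoveRx CHO-K1 cells stably expressing hCB2R, seeded overnight in Opti-MEM with 1% FBS at 37 °C. Ligands (0.10 nM–10 μM) added for 90 min at 37 °C, then detection solution 60 min at room temperature and chemiluminescence read.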

Cannabinoid receptor 2 [2] = target: T1, Cannabinoid receptor 2; assay: Agonist activity at human CB2 receptor expressed in CHO-K1 cells assessed as inhibition of froskolin-stimulated cAMP accumulation at 10 uM incubated for 90 mins by HitHunter chemiluminescence based assay relative to CP55,940; assay type: functional, cell-based
Outline: (§2)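 HitHunter assay in DiscoveRx CHO-K1 hCB2R cells, seeded overnight in Opti-MEM with 1% FBS, then put in assay buffer. Cells cotreated at 37 °C for 90 min with 10 μM forskolin and ligand (0.10 nM–10 μM). cAMP antibody/detection solutions added for 60 min at room temperature, then solution A for 180 min, then chemiluminescence read. Response given as % CP55,940; three-parameter fit; n = 6 in triplicate.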

Cannabinoid receptor 2 [3] = target: T1, Cannabinoid receptor 2; assay: Displacement of [3H]-CP55,940 from human CB2R expressed in CHO-K1 cell membranes incubated for 2 hrs by liquid scintillation spectrophotometry relative to CP55,940; conditions: Membrane
Outline: (§3)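 Membranes from CHO-K1 cells stably expressing hCB1R or hCB2R (50 μg protein) incubated with 1 nM [3H]CP55,940 and compound (0.10 nM–10 μM) in Tris binding buffer with 0.1% BSA, pH 7.4, for 120 min at 37 °C. Bound ligand filtered on GF/B and counted by liquid scintillation. Nonspecific binding defined with 1 μM unlabelled CP55,940; three-parameter fit; n = 3 in duplicate.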

Cannabinoid receptor 1 [4] = target: T2, Cannabinoid receptor 1 (Homo sapiens, UniProt P21554); assay: Displacement of [3H]-CP55,940 from human CB1R expressed in CHO-K1 cell membranes assessed as inhibition constant incubated for 2 hrs by liquid scintillation spectrometry analysis; design: species or system Membrane
T2 sequence (P21554 whole entry): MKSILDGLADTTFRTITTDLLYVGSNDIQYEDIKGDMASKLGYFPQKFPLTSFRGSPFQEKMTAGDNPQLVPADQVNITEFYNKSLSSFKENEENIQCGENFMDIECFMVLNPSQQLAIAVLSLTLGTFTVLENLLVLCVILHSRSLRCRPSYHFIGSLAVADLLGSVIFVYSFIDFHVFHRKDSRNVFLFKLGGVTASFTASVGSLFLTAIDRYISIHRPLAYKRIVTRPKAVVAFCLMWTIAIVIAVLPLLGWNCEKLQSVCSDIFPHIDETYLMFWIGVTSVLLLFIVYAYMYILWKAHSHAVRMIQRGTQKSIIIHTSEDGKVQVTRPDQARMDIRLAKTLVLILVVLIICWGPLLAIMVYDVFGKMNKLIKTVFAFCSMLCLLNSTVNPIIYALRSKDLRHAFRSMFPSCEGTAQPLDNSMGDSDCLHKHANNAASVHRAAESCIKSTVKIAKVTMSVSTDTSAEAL

Cannabinoid receptor 2 [5] = target: T1, Cannabinoid receptor 2; assay: Agonist activity at human CB2 receptor expressed in CHO-K1 cells assessed as enhancement of beta arrestin-2 recruitment at 10 uM incubated for 90 mins by HitHunter chemiluminescence based assay relative to CP55,940; assay type: functional, cell-based
Outline: as §1, with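 “read. Data expressed as % CP55,940 response and fitted by three-parameter nonlinear regression; n = 6 independent experiments in triplicate.” for “read.”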

Cannabinoid receptor 2 [6] = target: T1, Cannabinoid receptor 2; assay: Agonist activity at human CB2 receptor expressed in CHO-K1 cells assessed as inhibition of froskolin-stimulated cAMP accumulation incubated for 90 mins by HitHunter chemiluminescence based assay; assay type: functional, cell-based
Outline: as §2, with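 “read.” for “read. Response given as % CP55,940; three-parameter fit; n = 6 in triplicate.”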

Cannabinoid receptor 2 [7] = target: T1, Cannabinoid receptor 2; assay: Displacement of [3H]-CP55,940 from human CB2R expressed in CHO-K1 cell membranes assessed as inhibition constant incubated for 2 hrs by liquid scintillation spectrometry; design: species or system Membrane
Cannabinoid receptor 1 [8] = target: T2, Cannabinoid receptor 1; assay: Displacement of [3H]-CP55,940 from human CB1R expressed in CHO-K1 cell membranes incubated for 2 hrs by liquid scintillation spectrometry relative to CP55,940; conditions: Membrane; outline: as §3
Cannabinoid receptor 2 [9] = target: T1, Cannabinoid receptor 2; assay: Agonist activity at human CB2 receptor expressed in CHO-K1 cells assessed as inhibition of froskolin-stimulated cAMP accumulation incubated for 90 mins in presence of EC-21a by HitHunter chemiluminescence based assay; assay type: functional, cell-based
Cannabinoid receptor 2 [10] = target: T1, Cannabinoid receptor 2; assay: Agonist activity at human CB2 receptor expressed in CHO-K1 cells assessed as inhibition of froskolin-stimulated cAMP accumulation at 50 nM incubated for 90 mins in presence of EC-21a by HitHunter chemiluminescence based assay relative to CP55,940; assay type: functional, cell-based
Cannabinoid receptor 2 [11] = target: T1, Cannabinoid receptor 2; assay: Agonist activity at human CB2 receptor expressed in CHO-K1 cells assessed as inhibition of froskolin-stimulated cAMP accumulation incubated for 90 mins in presence of SR144528 by HitHunter chemiluminescence based assay; assay type: functional, cell-based
Outline: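 Forskolin (10 μM)-stimulated cAMP HitHunter assay in CHO-K1 hCB2R cells, 90 min at 37 °C. Ligand at 0.1 nM–10 μM given at the same time as a fixed 100 nM SR144528. Data given as % CP55,940; three-parameter fit; 3–6 independent experiments in triplicate.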

Cannabinoid receptor 2 [12] = target: T1, Cannabinoid receptor 2; assay: Agonist activity at human CB2 receptor expressed in CHO-k1 cells assessed as inhibition of froskolin-stimulated cAMP accumulation at 5 nM incubated for 90 mins in presence of EC-21a by HitHunter chemiluminescence based assay relative to CP55,940; assay type: functional, cell-based
BV-2 [13] = assay: Antiinflammatory activity in LPS-induced mouse microglial BV-2 cells assessed as increase in IL-10 release at 1 uM preincubated for 1 hr followed by LPS-stimulation and measured after 4 hrs by ELISA; assay type: functional, cell-based; conditions: time 5.0 hrs
Outline: (§4)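 Murine BV2 microglia given 1 μM compound 1 h before LPS (5 μg/mL), then stimulated 4 h. IL-6 or IL-10 in the medium measured by ELISA (pg/mL). Where used, SR144528 (1 μM) added 15 min before agonist. n = 3 independent experiments in duplicate; one-way ANOVA with Tukey test.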

HMC3 [14] = assay: Antiinflammatory activity in LPS/TNFalpha-induced HMC3 cells assessed as increase in IL-10 release at 1 uM pretreated with compound for 1 hr followed by LPS/TNFalpha stimulation and measured after 24 hrs by ELISA; assay type: functional, cell-based; conditions: Homo sapiens, time 25.0 hrs
Outline: (§5)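 HMC3 human microglia in high-glucose DMEM with 10% FBS, pretreated 1 h with compound (100 nM–10 μM), then stimulated with LPS (10 μg/mL) plus TNFα (50 ng/mL) for 24 h. IL-6 or IL-10 in the medium measured by ELISA. SR144528 (1 μM) added 15 min before agonist where used; JWH133 served as positive control. n = 3 in duplicate; ANOVA with Tukey test.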

HMC3 [15] = assay: Antiinflammatory activity in LPS/TNFalpha-induced HMC3 cells assessed as decrease in IL-6 release at 1 uM pretreated with compound for 1 hr followed by LPS/TNFalpha stimulation and measured after 24 hrs by ELISA; assay type: functional, cell-based; conditions: Homo sapiens, time 25.0 hrs; outline: as §5
[16] = Cytotoxicity against LPS/TNFalpha-induced HMC3 cells assessed as reduction in cell viability at 1 uM pretreated with compound for 1 hr followed by LPS/TNFalpha stimulation and measured after 24 hrs by MTT assay; assay type: toxicity, cell-based; conditions: human, hmc3, 25 h
Outline: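 HMC3 microglial cells exposed to compound at 100 nM, 1 μM and 10 μM; viability read by MTT reduction. n = 3 independent experiments in triplicate; one-way ANOVA with Tukey test.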

BV-2 [17] = assay: Antiinflammatory activity in LPS-induced mouse microglial BV-2 cells assessed as decrease in IL-6 release at 1 uM preincubated for 1 hr followed by LPS-stimulation and measured after 4 hrs by ELISA; assay type: functional, cell-based; conditions: time 5.0 hrs; outline: as §4
Mus musculus [18] = assay: Antinociceptive activity against oxaliplatin-induced neuropathic pain in po dosed CD-1 albino mouse assessed as decrease in neuropathic pain measured upto 75 min by cold plate assay; assay type: functional, organism-based; conditions: DDE = dose-dependent effect
Outline: (§6)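 Male CD-1 mice (22–25 g) given oxaliplatin 2.4 mg/kg i.p. in 5% glucose on days 1–2, 5–9 and 12–14. On day 15 compound given orally at 1, 5 or 20 mg/kg in 1% carboxymethylcellulose. Cold plate held at 4 °C; latency to paw licking or lifting recorded (cut-off 60 s) at 15, 30, 45, 60 and 75 min. 16 mice per group over 2 experimental sets.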

Mus musculus [19] = assay: Antinociceptive activity against oxaliplatin-induced neuropathic pain in CD-1 albino mouse assessed as decrease in neuropathic pain at 20 mg/kg, po measured after 15 to 60 mins by cold plate assay; assay type: functional; design: scale not given: the % may be the effect or the level left; conditions: time 15-60 min; outline: as §6

Compound	EC50 (Cannabinoid receptor 2 [1]) [nM]	Ki (Cannabinoid receptor 1 [4]) [nM]	Emax (Cannabinoid receptor 2 [5]; filed as agonist) [%]	EC50 (Cannabinoid receptor 2 [6]) [nM]	Ki (Cannabinoid receptor 2 [7]) [nM]	Emax (Cannabinoid receptor 2 [2]) [%]	Emin (Cannabinoid receptor 2 [3]; filed as agonist) [%]	Emin (Cannabinoid receptor 1 [8]; filed as agonist) [%]	further results
Cc1c(Br)cc(C(=O)NC2CCCCCC2)c(=O)n1Cc1ccc(F)cc1	63	0.79	45	20	7	–	–	–	Emax (Cannabinoid receptor 2 [2]; filed as agonist): 76%; Emin (Cannabinoid receptor 2 [3]): 13%; Emin (Cannabinoid receptor 1 [8]): 29%
Cc1nc(OCCCCCn2cc(CCCn3cc(Br)c(C)c(NC(=O)C4CCCCCC4)c3=O)nn2)c(C(=O)NC2CCCCCC2)cc1Br	> 10000	> 10000	43	8	1.9	38	52	95	Emax (Cannabinoid receptor 2 [9]): 20%; Emax (Cannabinoid receptor 2 [10]): 38%; Emax (Cannabinoid receptor 2 [11]): 39%; Emax (Cannabinoid receptor 2 [12]): 29%
Cc1c(Br)cn(CCCc2cn(CCCn3c(C)c(Br)cc(C(=O)NC4CCCCCC4)c3=O)nn2)c(=O)c1NC(=O)C1CCCCCC1	> 10000	–	46	> 10000	–	21	–	–	–
CCCCCCC(C)(C)c1ccc([C@@H]2C[C@H](O)CC[C@H]2CCCO)c(O)c1	–	–	–	–	–	–	–	–	Emin (Cannabinoid receptor 2 [3]): 0%; Emin (Cannabinoid receptor 1 [8]): 0%
Cc1c(Br)cn(Cc2ccc(F)cc2)c(=O)c1NC(=O)C1CCCCCC1	> 10000	> 10000	–	> 10000	19	2.5	130	103	Emax (Cannabinoid receptor 2 [5]): 1.4%
Cc1c(Br)cn(Cc2cn(CCCn3c(C)c(Br)cc(C(=O)NC4CCCCCC4)c3=O)nn2)c(=O)c1NC(=O)C1CCCCCC1	560	–	53	> 10000	–	21	–	–	–
Cc1c(Br)cn(CCCc2cn(CCCCCn3c(C)c(Br)cc(C(=O)NC4CCCCCC4)c3=O)nn2)c(=O)c1NC(=O)C1CCCCCC1	> 10000	> 10000	–	73	1.4	–	40	89	Activity (BV-2 [13]): Active; Emax (Cannabinoid receptor 2 [2]; filed as agonist): 52%; Activity (HMC3 [14]): Active; Activity (HMC3 [15]): Active; Activity [16]: Non-Toxic; Emax (Cannabinoid receptor 2 [5]): 30%; Activity (BV-2 [17]): Active; EC50 (Cannabinoid receptor 2 [9]): 2.2 nM; Activity (Mus musculus [18]): Dde; Activity (Mus musculus [19]): 100%; EC50 (Cannabinoid receptor 2 [10]): 8 nM; EC50 (Cannabinoid receptor 2 [11]): 61 nM
Cc1c(Br)cn(Cc2cn(CCCCCn3c(C)c(Br)cc(C(=O)NC4CCCCCC4)c3=O)nn2)c(=O)c1NC(=O)C1CCCCCC1	> 10000	–	41	> 10000	–	22	–	–	–
